Screens (PubChem)
The list is not random: actives were taken first. Their share in the collection is about 2.9%.
dFosB act: enhances mouse delta FosB homodimer DNA binding; purified delta FosB, TAMRA-CDK5 oligo fluorescence polarization; percent of positive-control signal above neutral wells; activation, % at 25 µM; 340,000 tested, 0.99% active; AID 493131;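 active = mean activation above about 17%, with every replicate also reaching it, limit read from the data, passing the limit was not always enough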
CDK5 p35 inh: CDK5/p35 (human) kinase inhibition; Q00535+Q15078; Recombinant CDK5/p35, ADP-Glo luminescence, 60 min; inhibition, % at 10 µM; 330,000 tested, 0.01% active;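 active = highest replicate inhibition of at least 50% and at least 75% of replicates reaching 50%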;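 also: plate controls were DMSO neutral control for no effect and GW8510 at 10 µM for full effect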
Target sequence (Q00535 whole entry, looked up): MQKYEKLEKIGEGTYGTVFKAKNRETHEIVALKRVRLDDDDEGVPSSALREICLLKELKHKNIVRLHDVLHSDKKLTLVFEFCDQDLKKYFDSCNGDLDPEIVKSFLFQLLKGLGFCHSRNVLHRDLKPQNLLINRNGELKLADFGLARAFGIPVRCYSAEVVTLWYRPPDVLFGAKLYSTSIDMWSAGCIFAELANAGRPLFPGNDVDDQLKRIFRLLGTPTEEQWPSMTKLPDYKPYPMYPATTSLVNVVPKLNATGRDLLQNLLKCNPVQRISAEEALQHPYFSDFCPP
Target sequence (Q15078 whole entry, looked up): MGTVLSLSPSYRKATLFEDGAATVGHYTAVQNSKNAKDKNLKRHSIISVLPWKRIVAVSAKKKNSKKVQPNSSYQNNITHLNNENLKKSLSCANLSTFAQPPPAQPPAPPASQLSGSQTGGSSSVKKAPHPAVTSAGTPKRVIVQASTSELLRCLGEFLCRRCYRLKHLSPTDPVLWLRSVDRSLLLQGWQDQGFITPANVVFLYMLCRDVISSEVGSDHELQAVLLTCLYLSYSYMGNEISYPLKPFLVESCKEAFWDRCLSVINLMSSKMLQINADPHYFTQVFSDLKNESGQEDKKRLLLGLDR
Cneo AK release: Cryptococcus neoformans lysis via adenylate kinase release | 360,000 tested, 0.2% active | C. neoformans lysis, adenylate kinase release luminescence, 4 h; normalised: neutral wells 0, clomiphene wells 100 | AID 651654 | lysis activity, % at 15 µM;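 active = mean lysis activity across replicates of at least 80%, whatever share of replicates individually reach that level; inactive = mean lysis activity below 80%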
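Material – Cryptococcus neoformans yeast cells · Quantity – 5 × 10^6 yeast cells/mL · Buffer or medium – YPD medium · Compound – single dose · Timing – 4 h static compound exposure, 37 °C, read 1 h post-reagent · Signal – adenylate kinase release luminescence · Read-out basis – lysis from increased AK signal · Benchmarks – Clomiphene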
INS-1E GSIS act: GLuc luminescence reporter in INS-1E cells, primary screen for activators of glucose-dependent secretion of insulin; INS-1E GLuc reporter insulin secretion, 2-3 h; activation, % at 16.6 µM; 370,000 tested, 0.61% active; AID 743287;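 active = lowest replicate activation of at least 40%, so every replicate reaches that level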;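 also: 0% = median of neutral control wells and 100% = median of IBMX positive control wells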
PAX8 reporter: inhibitors of PAX8 transcriptional activity in RMG-I cells; AID 652154; inhibition, % at 12.6 µM; 360,000 tested, 1.2% active; RMG-I TPO-luciferase reporter, SteadyGlo, 24 h;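 active = mean replicate inhibition at least 60% with every replicate also reaching 60%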;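 also: luciferase light reporting Pax8 driven TPO promoter activity; plate controls were median of neutral control wells for no effect and mitoxantrone controls for full effect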
HIV Env fusion: HIV envelope-mediated fusion inhibition; HeLa-JRFL Env/CEM21 cell fusion, luciferase; inhibition, % at 12.3 µM; AID 651610; 360,000 tested, 1.1% active;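 active = mean replicate inhibition score of at least 50 and every replicate individually at or above 50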;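 also: 0% = plate neutral controls and 100% = maraviroc near 300 nM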
Starred values were filed as active, the others as inactive; ! = repeats disagree; [ ] = dose if it differs, or a comment.

Results for Cc1ccc2sc(-c3ccc(NC(=O)c4cc(-n5cnnc5)ccc4Cl)cc3)nc2c1 ?
dFosB act: -2; CDK5 p35 inh: -1; Cneo AK release: -20; INS-1E GSIS act: 119*; HIV Env fusion: -139

How did COc1ccc(-c2sc3ccccc3c2-c2ccc(O)cc2)cc1 do in these assays?
dFosB act: 2; CDK5 p35 inh: 1; Cneo AK release: 13; INS-1E GSIS act: -16; PAX8 reporter: -11; HIV Env fusion: 21

Results for CC(C)C#Cc1ccc([C@H]2[C@H]3CN(C(=O)C4CCCCC4)CC(=O)N3[C@H]2CO)cc1 ?
INS-1E GSIS act: -15; PAX8 reporter: 4

What do the screens show for `CCOc1ccc(OCCC(=O)N(CC)CC(=O)NCc2cccs2)cc1`?
dFosB act: -1; CDK5 p35 inh: 0; Cneo AK release: -2; INS-1E GSIS act: 41*; PAX8 reporter: -5; HIV Env fusion: 1

How did CCOc1cccc(N(C(=O)Cc2cccs2)C(C(=O)NC2CCCCC2)c2cccn2C)c1 (configuration not stated) do in these assays?
dFosB act: 1; CDK5 p35 inh: 1; Cneo AK release: -2; HIV Env fusion: 89*

Results for CCc1ccc(-c2c(C)sc(NC(=O)C3CCC3)c2C#N)cc1 ?
dFosB act: -2; CDK5 p35 inh: 0; Cneo AK release: 1; INS-1E GSIS act: 139*; PAX8 reporter: -27; HIV Env fusion: 3

How did COc1cc2c3c(c1)C(C)CC(C)(C)N3C(=O)C2=O (configuration not stated) do in these assays?
dFosB act: -1; CDK5 p35 inh: -1; Cneo AK release: 5; PAX8 reporter: 18; HIV Env fusion: 60*

How did CN1C(=O)c2cc(NS(C)(=O)=O)ccc2OC[C@@H]2O[C@@H](CC(=O)O)CC[C@H]21 do in these assays?
Cneo AK release: 83*; INS-1E GSIS act: 5; PAX8 reporter: 32

What do the screens show for `COc1ccc(S(=O)(=O)N2CC(C(=O)O)Oc3ccc(Cl)cc32)cc1` (configuration not stated)?
dFosB act: -3; CDK5 p35 inh: 0; Cneo AK release: -1; INS-1E GSIS act: -6; PAX8 reporter: 9; HIV Env fusion: 12

Results for C[C@H](CO)N1C[C@H](C)[C@H](CN(C)Cc2ccc(C(F)(F)F)cc2)OCCCC[C@H](C)Oc2ccc(NC(=O)Nc3ccc(F)cc3)cc2C1=O ?
Cneo AK release: -5; INS-1E GSIS act: -3; PAX8 reporter: 52; HIV Env fusion: 36[16.7 µM]

How did Cc1cc(S(=O)(=O)c2ccc(Cl)cc2)nc(S(=O)(=O)c2ccc(Cl)cc2)c1C#N do in these assays?
Cneo AK release: -4; INS-1E GSIS act: 18; PAX8 reporter: 83*; HIV Env fusion: -154

Results for CC1CCN(Cc2c(C(=O)N/N=C/c3cc(Cl)ccc3O)nnn2-c2nonc2N)CC1 ?
dFosB act: 162*; CDK5 p35 inh: -1; Cneo AK release: 3; INS-1E GSIS act: 9; PAX8 reporter: 5; HIV Env fusion: 24

How did Cc1noc(C)c1NC(=O)N(C)C[C@H]1Oc2c(NC(=O)C3CC3)cccc2C(=O)N([C@@H](C)CO)C[C@H]1C do in these assays?
Cneo AK release: 3; INS-1E GSIS act: -1; HIV Env fusion: 0[16.7 µM]

Results for COc1ccc(OCC(=O)OCC(=O)Nc2ccc3[nH]c(=O)[nH]c3c2)cc1 ?
dFosB act: 7; CDK5 p35 inh: 0; Cneo AK release: 2; INS-1E GSIS act: 8; PAX8 reporter: -14; HIV Env fusion: 3

How did CCc1ccc2c(c1)cc(CN(Cc1ccco1)C(C)=O)c1nnnn12 do in these assays?
dFosB act: -1; CDK5 p35 inh: 0; INS-1E GSIS act: 52*; PAX8 reporter: -9; HIV Env fusion: -7

Results for Cc1cc2c(c(=O)n1Cc1ccccn1)C(c1ccc3c(c1)OCO3)C(C#N)=C(N)O2 (configuration not stated) ?
dFosB act: -3; CDK5 p35 inh: -3; Cneo AK release: 0; PAX8 reporter: 8; HIV Env fusion: -16

How did CO[C@@H]1CN(C)C(=O)c2cc(NC(=O)Nc3cccc(Cl)c3)ccc2OC[C@@H](C)N(C)C[C@H]1C do in these assays?
INS-1E GSIS act: -7

What do the screens show for `C[C@H]1CN([C@@H](C)CO)S(=O)(=O)c2ccc(-c3cccnc3)cc2O[C@@H]1CN(C)C`?
Cneo AK release: 0; INS-1E GSIS act: 29; HIV Env fusion: -3[16.7 µM]

How did COC(=O)C1C=CC(OC2OC(COC(C)=O)C(OC(C)=O)C(OC(C)=O)C2OC(C)=O)n2c(=O)n(-c3ccccc3)c(=O)n21 (configuration not stated) do in these assays?
dFosB act: -15; CDK5 p35 inh: 1; INS-1E GSIS act: -9; PAX8 reporter: 101*; HIV Env fusion: -17

How did COc1ccc(S(=O)(=O)N(C)c2ccc(C(=O)NCC3CCCO3)cc2)cc1OC (configuration not stated) do in these assays?
dFosB act: 1; CDK5 p35 inh: 0; Cneo AK release: 2; INS-1E GSIS act: 48*; PAX8 reporter: 9; HIV Env fusion: 18

Results for COc1ccc(-c2ccc(C(=O)C3CC3)cc2)cc1 ?
dFosB act: -1; CDK5 p35 inh: 0; Cneo AK release: -3; INS-1E GSIS act: -6; PAX8 reporter: -138; HIV Env fusion: -68

How did CCN(CC)CCOC(=O)c1ccc(N/C=C(/C#N)c2nc(-c3ccc4c(c3)OCO4)cs2)cc1 do in these assays?
dFosB act: 93*; CDK5 p35 inh: 2; Cneo AK release: 2; INS-1E GSIS act: 6; PAX8 reporter: 4; HIV Env fusion: 11

How did COc1ccc(S(=O)(=O)Nc2ccc3c(c2)C(=O)N([C@@H](C)CO)C[C@H](C)[C@H](CN(C)C(=O)CCCN(C)C)OCCCC[C@@H](C)O3)cc1 do in these assays?
INS-1E GSIS act: 25; PAX8 reporter: -20

How did O=[N+]([O-])c1ccccc1S(=O)(=O)Nc1cccc(-c2ccc(N3CCOCC3)nn2)c1 do in these assays?
dFosB act: -6; CDK5 p35 inh: 1; Cneo AK release: -8; INS-1E GSIS act: 29; PAX8 reporter: -50; HIV Env fusion: -15

How did CC(=O)N(C)C[C@@H]1Oc2cc(-c3ccc(F)cc3)ccc2S(=O)(=O)N([C@@H](C)CO)C[C@@H]1C do in these assays?
Cneo AK release: 4; INS-1E GSIS act: 11; HIV Env fusion: -11[16.7 µM]

Results for COc1ccc(-c2ccc3n(c2=O)C[C@@H]2[C@@H](CO)[C@H](C(=O)NC4Cc5ccccc5C4)N[C@H]32)cc1 ?
Cneo AK release: 0; INS-1E GSIS act: -2; PAX8 reporter: 66*

What do the screens show for `COc1cccc(-c2ccc3c(c2)[C@H]2[C@H](CCN2C(=O)c2ccccc2F)[C@H](CO)N3C)c1`?
Cneo AK release: 0; INS-1E GSIS act: -16; PAX8 reporter: 85*

What do the screens show for `CNC[C@@H]1Oc2ccc(N(C)C)cc2C(=O)N([C@@H](C)CO)C[C@@H]1C`?
Cneo AK release: -5; INS-1E GSIS act: 7; PAX8 reporter: -35; HIV Env fusion: 24[16.7 µM]

How did O=C(C[C@@H]1C[C@H]2c3cc(NC(=O)NC4CCCC4)ccc3O[C@H]2[C@H](CO)O1)NCc1ccccc1 do in these assays?
Cneo AK release: 51; INS-1E GSIS act: -6; PAX8 reporter: 15; HIV Env fusion: -14[16.7 µM]
